Assay results reported in ChEMBL document CHEMBL2321850, “Fragment-based discovery of 8-hydroxyquinoline inhibitors of the HIV-1 integrase-lens epithelium-derived growth factor/p75 (IN-LEDGF/p75) interaction” (J Med Chem, 2013).

Columns and labels:
[1] = test system: Human immunodeficiency virus 1; experiment: Inhibition of HIV-1 FLAG-6x-His-tagged integrase interaction to FLAG-tagged LEDGF/p75 at 10 uM preincubated for 30 mins prior to LEDGF/p75 addition measured after 60 mins by quenching assay
MT4 = experiment: Cytotoxicity against human MT4 cells assessed as cell viability after 72 hrs by MTT assay; assay type: cell-based; settings: mt4, 72 h
Method in brief: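 MT-4 cells exposed to fivefold serial dilutions of compound run in parallel with the antiviral MTT cytopathic-effect assay; CC50 taken as the concentration killing 50% of MT-4 cells.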

[2] = Inhibition of HIV-1 His6-tagged integrase interaction to FLAG-tagged LEDGF/p75 preincubated for 30 mins prior to LEDGF/p75 addition measured after 60 mins by alphascreen assay; parameters: species or system Human immunodeficiency virus 1
Method in brief: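 His6-tagged IN (300 nM final) preincubated with compound (20 µM final) 30 min at 4 °C, then FLAG-LEDGF/p75 (300 nM final) added for 60 min at 4 °C; Ni-chelate donor and anti-FLAG acceptor beads (20 µg/mL each) added, 1 h at 30 °C, light-protected; acceptor-bead emission read.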

[3] = target: T1, Human immunodeficiency virus type 1 integrase (Human immunodeficiency virus 1, UniProt Q7ZJM1); experiment: Inhibition of HIV-1 integrase strand transfer activity
LNCaP = experiment: Cytotoxicity against human LNCAP cells assessed as inhibition of cell proliferation after 72 hrs by MTT assay; assay type: cell-based
[4] = test system: Human immunodeficiency virus; experiment: Antiviral activity against HIV infected human MT4 cells assessed as decrease of virus-induced cytopathic effect after 72 hrs by MTT assay; assay type: functional, organism-based; settings: Human immunodeficiency virus 1, MT4, 72 h
Method in brief: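 MT-4 cells infected with 100 to 300 CCID50 of HIV (CCID50 from virus-stock titration on MT-4) in presence of fivefold serial compound dilutions; protection from viral cytopathic effect read by MTT; EC50 = concentration giving 50% protection. CC50 in MT-4 cells measured in parallel.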

[5] = target: T1, Human immunodeficiency virus type 1 integrase; experiment: Inhibition of HIV-1 integrase 3'-processing activity

T1 sequence (Q7ZJM1 whole entry): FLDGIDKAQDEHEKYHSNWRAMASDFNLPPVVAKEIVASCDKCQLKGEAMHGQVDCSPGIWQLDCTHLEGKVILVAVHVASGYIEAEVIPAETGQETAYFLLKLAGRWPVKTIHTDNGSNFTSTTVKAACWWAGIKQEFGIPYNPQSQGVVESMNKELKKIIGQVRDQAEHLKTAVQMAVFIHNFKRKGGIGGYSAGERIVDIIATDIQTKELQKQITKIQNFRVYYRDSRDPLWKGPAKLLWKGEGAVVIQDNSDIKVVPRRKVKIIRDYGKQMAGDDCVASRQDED

Row | Compound | inhibition [1] [%] | CC50 (MT4) [µM] | IC50 [2] [µM] | IC50 [3] [µM] | CC50 (LNCaP) [µM] | EC50 [4] [µM] | IC50 [5] [µM]
1 | Oc1ccc(CNc2cccc(C(F)(F)F)c2)c2cccnc12 | < 50 | 10 | 2.9 | > 20 | > 10 | > 10 | > 20
2 | Cc1cccc(NCc2ccc(O)c3ncccc23)c1C | < 50 | 13 | 3 | > 20 | > 10 | > 13 | > 20
3 | CC(=O)NC(c1ccccc1)c1cc(Cl)c2cccnc2c1O (stereo not given) | < 50 |  | 3 | > 20 | 0.74 |  | > 20
4 | Oc1ccc(CNc2ccccc2F)c2cccnc12 | < 50 | 9 | 3.7 | > 20 | > 10 | > 9 | > 20
5 | CCC(=O)NC(c1cccs1)c1cc([N+](=O)[O-])c2cccnc2c1O (stereo not given) | < 50 |  | 3.5 | > 20 | 5 |  | > 20
6 | CCOCc1ccc(O)c2ncccc12 | < 50 |  | 2.4 | > 20 | 2 |  | > 20
7 | Oc1ccc(CNc2ccc(C(F)(F)F)cc2)c2cccnc12 | < 50 | 9 | 2.1 | > 20 | > 10 | > 9 | > 20
8 | Oc1ccc(Cl)c2cccnc12 [CLOXYQUIN] | < 50 |  | 3.6 | > 20 | 5 |  | > 20
9 | CCC(=O)NC(c1ccc(OC)cc1)c1cc([N+](=O)[O-])c2cccnc2c1O (stereo not given) | < 50 | 10 | 2.6 | > 20 | > 10 | > 10 | > 20
10 | CCCC(=O)NC(c1ccc(OC)cc1)c1ccc2cccnc2c1O (stereo not given) | < 50 |  | 4 | > 20 | 0.62 |  | > 20
11 | CCOC(=O)C1CCCN(Cc2ccc(O)c3ncccc23)C1 (stereo not given) | < 50 | 9 | 2 | > 20 | > 10 | > 9 | > 20
12 | CCC(=O)NC(c1ccco1)c1cc(Cl)c2cccnc2c1O (stereo not given) | < 50 |  | 4 | > 20 | 0.72 |  | > 20
13 | CC(=O)NC(c1ccc(N(C)C)cc1)c1cc(Cl)c2cccnc2c1O (stereo not given) | < 50 |  | 4 | > 20 | 0.62 |  | > 20
14 | Oc1ccc(CNc2ccccc2Cl)c2cccnc12 | < 50 | 34 | 4.8 | > 20 | > 10 | > 34 | > 20
15 | CCOc1ccc(NCc2ccc(O)c3ncccc23)cc1 | < 50 | 11 | 4 | > 20 | > 10 | > 11 | > 20
16 | CCC(=O)NC(c1ccccc1OC)c1ccc2cccnc2c1O (stereo not given) | < 50 |  | 2 | > 20 | 0.58 |  | > 20

Row | Compound | inhibition [1] [%] | CC50 (MT4) [µM] | IC50 [2] [µM] | IC50 [3] [µM] | CC50 (LNCaP) [µM] | EC50 [4] [µM] | IC50 [5] [µM]
17 | Oc1ccc(CN2CCN(c3ccccn3)CC2)c2cccnc12 | < 50 | 9 | 1.9 | > 20 | > 10 | > 9 | > 20
18 | Oc1ccc(CN2CCN(c3ccccc3)CC2)c2cccnc12 | < 50 |  | 2.1 | > 20 | 5 |  | > 20
19 | Cc1cccnc1NCc1ccc(O)c2ncccc12 | < 50 | 11 | 3.5 | > 20 | > 10 | > 11 | > 20
20 | CN1CCN(Cc2ccc(O)c3ncccc23)CC1 | < 50 | 35 | 0.8 | > 20 | > 10 | > 35 | > 20
21 | COc1cccc(NCc2ccc(O)c3ncccc23)c1 | < 50 |  | 3.2 | > 20 | 5 |  | > 20
22 | CCOC(=O)C1CCN(Cc2ccc(O)c3ncccc23)CC1 | < 50 |  | 2.2 | > 20 | > 10 |  | > 20
23 | Cc1cccc(NCc2ccc(O)c3ncccc23)c1 | < 50 | 9 | 4 | > 20 | > 10 | > 9 | > 20
24 | Oc1ccc(Cc2ccc(O)c3ncccc23)c2cccnc12 | < 50 |  | 2 | > 20 | 0.1 |  | > 20
25 | CCN1CCN(Cc2ccc(O)c3ncccc23)CC1 | < 50 | 42 | 1.2 | > 20 | > 10 | > 42 | > 20
26 | COc1ccc(C(NC(C)=O)c2cc([N+](=O)[O-])c3cccnc3c2O)cc1OC (stereo not given) | < 50 | 42 | 3.9 | > 20 | > 10 | > 42 | > 20
27 | Oc1c(Cl)cc(Cl)c2cccnc12 [CHLOROXINE] | < 50 |  | 4.3 | > 20 | 2.5 |  | > 20
28 | Oc1ccccc1C(Nc1nccs1)c1ccc2cccnc2c1O (stereo not given) | < 50 |  | 4.7 | > 20 | 2.4 |  | > 20
29 | Oc1ccc(CN2CCN(Cc3ccccc3)CC2)c2cccnc12 | < 50 | 11 | 2.2 | > 20 | > 10 | > 11 | > 20
30 | CCC(=O)NC(c1ccc(OC)c(OC)c1)c1cc(Cl)c2cccnc2c1O (stereo not given) | < 50 |  | 4 | > 20 | 3 |  | > 20
31 | COc1cccc(C(NC(C)=O)c2ccc3cccnc3c2O)c1 (stereo not given) | < 50 |  | 2 | > 20 | 0.58 |  | > 20
32 | CCCC(=O)NC(c1ccccc1)c1ccc2cccnc2c1O (stereo not given) | < 50 |  | 1.4 | > 20 | 0.68 |  | > 20
